System: U2OS
Assay: Multiplex assay against U2OS
Format: toxicity, cell-based
Conditions: human
In short: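 With compound added, live cells were imaged on a CQ1 microscope at 37°C and 5% CO2; staining with Hoechst33342, BioTracker Green Microtubule Cytoskeleton Dye, MitoTracker Red and Annexin V Alexa Fluor 680 had been done at seeding. The CellPathfinder machine-learning gating scheme split cells into Hoechst high-intensity objects or normal cells, normal cells into healthy, pyknosed or fragmented nuclei, and pyknosed cells into mitotic or apoptotic. The tubulin, mitochondrial-mass and membrane-permeability phenotypes are per cents of healthy-nucleus cells.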

[1] = 12 h, 1 µM, compound concentration 1 uM, replicate 1
[2] = 12 h, 1 µM, compound concentration 1 uM, replicate 2
[3] = 12 h, 10 µM, compound concentration 10 uM, replicate 1
[4] = 12 h, 10 µM, compound concentration 10 uM, replicate 2
[5] = 24 h, 1 µM, compound concentration 1 uM, replicate 1
[6] = 24 h, 1 µM, compound concentration 1 uM, replicate 2
[7] = 24 h, 10 µM, compound concentration 10 uM, replicate 1
[8] = 24 h, 10 µM, compound concentration 10 uM, replicate 2
[9] = 48 h, 1 µM, compound concentration 1 uM, replicate 1
[10] = 48 h, 1 µM, compound concentration 1 uM, replicate 2
[11] = 48 h, 10 µM, compound concentration 10 uM, replicate 1
[12] = 48 h, 10 µM, compound concentration 10 uM, replicate 2

## CN(C)C(=O)C(CCN1CCC(O)(c2ccc(Cl)cc2)CC1)(c1ccccc1)c1ccccc1.Cl [LOPERAMIDE HYDROCHLORIDE]
[1]
  Population Apoptotic (%): 37%
  Population Fragmented Nuclei (%): 11%
  Population Healthy Nuclei (%): 69%
  Population Hoechst High Intensity Objects (%): 4%
  Population Membrane Permeable-Phenotype (%): 5%
  Population Mitochondria Different-Phenotype (%): 82%
  Population Mitotic Cells (%): 62%
  Population Normal (%): 95%
  Population Pyknosed Nuclei (%): 19%
  Population Tubulin-Different-Phenotype (%): 87%
  Total Cell Count: 181
[2]
  Population Apoptotic (%): 25%
  Population Fragmented Nuclei (%): 5%
  Population Healthy Nuclei (%): 88%
  Population Hoechst High Intensity Objects (%): 7%
  Population Membrane Permeable-Phenotype (%): 11%
  Population Mitochondria Different-Phenotype (%): 90%
  Population Mitotic Cells (%): 75%
  Population Normal (%): 92%
  Population Pyknosed Nuclei (%): 6%
  Population Tubulin-Different-Phenotype (%): 65%
  Total Cell Count: 55
[3]
  Population Apoptotic (%): 66%
  Population Fragmented Nuclei (%): 16%
  Population Healthy Nuclei (%): 42%
  Population Hoechst High Intensity Objects (%): 5%
  Population Membrane Permeable-Phenotype (%): 77%
  Population Mitotic Cells (%): 33%
  Population Normal (%): 95%
  Population Pyknosed Nuclei (%): 40%
  Total Cell Count: 129
[4]
  Population Apoptotic (%): 82%
  Population Fragmented Nuclei (%): 8%
  Population Healthy Nuclei (%): 48%
  Population Hoechst High Intensity Objects (%): 6%
  Population Membrane Permeable-Phenotype (%): 94%
  Population Mitochondria Different-Phenotype (%): 100%
  Population Mitotic Cells (%): 17%
  Population Normal (%): 93%
  Population Pyknosed Nuclei (%): 43%
  Population Tubulin-Different-Phenotype (%): 100%
  Total Cell Count: 64
[5]
  Population Apoptotic (%): 60%
  Population Fragmented Nuclei (%): 10%
  Population Healthy Nuclei (%): 74%
  Population Hoechst High Intensity Objects (%): 5%
  Population Membrane Permeable-Phenotype (%): 6%
  Population Mitochondria Different-Phenotype (%): 84%
  Population Mitotic Cells (%): 40%
  Population Normal (%): 94%
  Population Pyknosed Nuclei (%): 14%
  Population Tubulin-Different-Phenotype (%): 75%
  Total Cell Count: 222
[6]
  Population Apoptotic (%): 53%
  Population Fragmented Nuclei (%): 5%
  Population Healthy Nuclei (%): 71%
  Population Hoechst High Intensity Objects (%): 4%
  Population Membrane Permeable-Phenotype (%): 16%
  Population Mitochondria Different-Phenotype (%): 89%
  Population Mitotic Cells (%): 46%
  Population Normal (%): 95%
  Population Pyknosed Nuclei (%): 22%
  Population Tubulin-Different-Phenotype (%): 62%
  Total Cell Count: 68
[7]
  Population Apoptotic (%): 92%
  Population Fragmented Nuclei (%): 23%
  Population Healthy Nuclei (%): 18%
  Population Hoechst High Intensity Objects (%): 4%
  Population Membrane Permeable-Phenotype (%): 92%
  Population Mitochondria Different-Phenotype (%): 100%
  Population Mitotic Cells (%): 7%
  Population Normal (%): 95%
  Population Pyknosed Nuclei (%): 57%
  Population Tubulin-Different-Phenotype (%): 100%
  Total Cell Count: 146
[8]
  Population Apoptotic (%): 98%
  Population Fragmented Nuclei (%): 10%
  Population Healthy Nuclei (%): 26%
  Population Hoechst High Intensity Objects (%): 10%
  Population Membrane Permeable-Phenotype (%): 86%
  Population Mitochondria Different-Phenotype (%): 95%
  Population Mitotic Cells (%): 1%
  Population Normal (%): 89%
  Population Pyknosed Nuclei (%): 62%
  Population Tubulin-Different-Phenotype (%): 95%
  Total Cell Count: 70
[9]
  Population Apoptotic (%): 60%
  Population Fragmented Nuclei (%): 6%
  Population Healthy Nuclei (%): 78%
  Population Hoechst High Intensity Objects (%): 6%
  Population Mitochondria Different-Phenotype (%): 72%
  Population Mitotic Cells (%): 40%
  Population Normal (%): 93%
  Population Pyknosed Nuclei (%): 15%
  Population Tubulin-Different-Phenotype (%): 59%
  Total Cell Count: 345
[10]
  Population Apoptotic (%): 61%
  Population Fragmented Nuclei (%): 7%
  Population Healthy Nuclei (%): 68%
  Population Hoechst High Intensity Objects (%): 3%
  Population Membrane Permeable-Phenotype (%): 8%
  Population Mitochondria Different-Phenotype (%): 65%
  Population Mitotic Cells (%): 38%
  Population Normal (%): 96%
  Population Pyknosed Nuclei (%): 23%
  Population Tubulin-Different-Phenotype (%): 47%
  Total Cell Count: 118
[11]
  Population Apoptotic (%): 98%
  Population Fragmented Nuclei (%): 33%
  Population Healthy Nuclei (%): 5%
  Population Hoechst High Intensity Objects (%): 9%
  Population Membrane Permeable-Phenotype (%): 100%
  Population Mitochondria Different-Phenotype (%): 100%
  Population Mitotic Cells (%): 1%
  Population Normal (%): 90%
  Population Pyknosed Nuclei (%): 61%
  Population Tubulin-Different-Phenotype (%): 100%
  Total Cell Count: 177
[12]
  Population Apoptotic (%): 100%
  Population Fragmented Nuclei (%): 21%
  Population Healthy Nuclei (%): 30%
  Population Hoechst High Intensity Objects (%): 21%
  Population Membrane Permeable-Phenotype (%): 95%
  Population Mitotic Cells (%): 0%
  Population Normal (%): 78%
  Population Pyknosed Nuclei (%): 48%
  Total Cell Count: 92
